High-throughput results (PubChem BioAssay)
hERG protect = hERG rescue from dofetilide block, primary screen, cell-based, CHO-hERG, FluxOR thallium flux, dofetilide IC70; activation (rescue from dofetilide block), less the hit threshold, % at 10 µM; 0.51% of 310,000 active; Voltage-gated inwardly rectifying potassium channel KCNH2 (Homo sapiens), Q12809; dofetilide IC70 present;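 active means activation above the mean of controls blocked by dofetilide plus 5 SD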;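 further: thallium influx through hERG after potassium depolarization seen as dye fluorescence rise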
KCNQ1 pot = potentiators or activators of KCNQ1 channel, primary screen, cell-based, thallium flux, high-throughput. Potassium voltage-gated channel subfamily KQT member 1 (Homo sapiens), P51787. AID 2648, 2010. 0.35% of 310,000 active. CHO-K1 KCNQ1, thallium flux FluxOR fluorescence; hits give high values. B-score at 10 µM;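 active means fluorescence ratio B-score, a plate-corrected score, at least three library SD, with initial intensity B-score within 5 SD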
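assay system = CHO-K1 cells stably expressing KCNQ1 | medium = assay buffer, equal DMSO in all wells | timing = 37 °C overnight plating, 90-min dark dye load, 20-min compound pretreatment | measured by = kinetic FluxOR thallium fluorescence, 10-s 1-Hz baseline, 110-s post-stimulus read | measure = fluorescence change relative to baseline, converted to B score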
KCNK9 inh = KCNK9 potassium channel inhibitors, primary screen, HEK293 cells, thallium flux; 1.2% of 310,000 active; Potassium channel subfamily K member 9 (Homo sapiens), Q9NPC2; B-score at 10 µM; FluxOR thallium flux fluorescence; hits give low values; AID 488922, 2010;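 active means ratio B-score over 3 SD below the library mean, with starting fluorescence within 5 SD of its mean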;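 further: negative B-score means less thallium flux so channel inhibition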
Target sequence (Q9NPC2 whole entry, looked up): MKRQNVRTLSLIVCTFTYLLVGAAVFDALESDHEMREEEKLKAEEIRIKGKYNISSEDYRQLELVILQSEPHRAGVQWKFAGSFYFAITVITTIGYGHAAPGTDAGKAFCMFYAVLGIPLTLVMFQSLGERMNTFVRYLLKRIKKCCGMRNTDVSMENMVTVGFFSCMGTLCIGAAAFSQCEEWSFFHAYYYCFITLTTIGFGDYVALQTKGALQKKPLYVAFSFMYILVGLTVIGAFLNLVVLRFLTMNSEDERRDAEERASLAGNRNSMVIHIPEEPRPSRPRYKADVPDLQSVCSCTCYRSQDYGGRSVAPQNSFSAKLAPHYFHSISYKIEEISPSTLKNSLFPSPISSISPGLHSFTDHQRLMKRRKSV
KCNQ1 inh = inhibitors of human KCNQ1 channel, primary screen, cell-based, thallium flux, high-throughput; Potassium voltage-gated channel subfamily KQT member 1 (Homo sapiens), P51787; 1.3% of 310,000 active; B-score at 10 µM; CHO-K1 KCNQ1, FluxOR thallium flux fluorescence; hits give high values; AID 2642, 2010;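 active means compounds whose thallium flux B-score, printed positive for inhibition, exceeds three library SD while starting fluorescence stays within three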;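 further: channel opened by potassium depolarization with thallium stimulus after 20 min compound exposure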
KCNK3 block = human KCNK3 channel inhibitors, primary screen, CHO cells, FluxOR thallium flux, B-score; Potassium channel subfamily K member 3 (Homo sapiens), O14649; FluxOR fluorescence; hits give low values; B-score at 10 µM; 0.84% of 340,000 active;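 active means B-score under library mean minus 4 SD, starting fluorescence ratio at most library mean plus 5 SD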;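 further: more negative B-score means stronger inhibition of thallium flux through KCNK3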
KCNK9 block conf = KCNK9 potassium channel inhibitors, confirmation, HEK293 cells, thallium flux, duplicate | shares compounds with KCNK9 inh | inhibition, % at 10 µM | AID 492992, 2010 | FluxOR thallium flux fluorescence | 43% of 4,900 active;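 active means thallium signal inhibited by more than 5 SD of the compound-free buffer control wells, on both duplicate plates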;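 further: 0% = assay buffer control wells without compound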
Kir2-1 spec = mouse Kir2.1 channel inhibition, confirmation, selectivity assay for KCNK9 modulator project, cell-based, HEK293, thallium flux; shares compounds with KCNK9 inh; Kir2.1 cells, FluxOR thallium flux fluorescence; inhibition, % at 10 µM; 4% of 4,900 active; AID 492993, 2010;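 active means thallium signal drop more than 5 SD beyond the mean of the no-compound control wells, seen in both duplicate plates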;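 further: signal is fluorescence rise after thallium addition divided by baseline fluorescence; plate controls were assay buffer only for no effect and full block by chlorpromazine control for full effect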
HEK293 Tl ctr = thallium flux in non-induced HEK293 cells, confirmation, counter-screen for KCNK9 inhibitor project, cell-based, second counter screen, non-induced KCNK9-HEK293; shares compounds with KCNK9 inh; FluxOR thallium flux; inhibition, % at 10 µM; 40% of 4,900 active;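 active means thallium signal drop beyond 5 SD of the untreated control mean, on both duplicate plates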;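 further: plate controls were buffer only IC0 wells for no effect and SID17386958 at its maximal inhibitory level for full effect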
Numbers without * were called inactive. An excerpt weighted towards active compounds, which were near 3.1% of everything screened.

`Cc1cc(C)n(-c2ccc(F)cc2)c(=O)c1C(=O)O` gave hERG protect -14, KCNQ1 pot inactive, KCNK9 inh inactive, KCNQ1 inh inactive and KCNK3 block inactive.
CC(=O)c1ccc(S(=O)(=O)Oc2ccc(C(=O)O)cc2Cl)cc1 was read as KCNK3 block inactive.
Screening CC1(c2ccc(OCC#N)cc2)C=C(c2ccc(OCC#N)cc2)n2nc(C(F)(F)F)nc2N1 (stereo unspecified) returned hERG protect -7, KCNQ1 pot inactive, KCNK9 inh -9.2*, KCNQ1 inh inactive, KCNK3 block inactive, KCNK9 block conf 43%*, Kir2-1 spec inactive and HEK293 Tl ctr 44%*.
`COc1ccc(NC(=O)c2cc3sccc3n2Cc2ccc(F)cc2)cc1OC` gave hERG protect -9, KCNQ1 pot inactive, KCNK9 inh -12*, KCNQ1 inh inactive, KCNK3 block inactive, KCNK9 block conf 57%*, Kir2-1 spec inactive and HEK293 Tl ctr 30%*.
For O=C(Cn1cc2c(n1)CCCC2)Nc1cc(-c2cccc(Cl)c2)no1 the results were hERG protect -5, KCNQ1 pot inactive, KCNK9 inh -15*, KCNQ1 inh inactive, KCNK3 block inactive, KCNK9 block conf 60%*, Kir2-1 spec inactive and HEK293 Tl ctr inactive.
CCOC(=O)/C(=N\Nc1ccccc1Cl)N1CCN(C)CC1 was read as hERG protect -6, KCNQ1 pot inactive, KCNK9 inh inactive, KCNQ1 inh inactive and KCNK3 block inactive.
CC(C)CCn1nc(C(=O)Nc2nc3c(s2)CCCC3)c2ccccc2c1=O was read as hERG protect -9, KCNQ1 pot inactive, KCNK9 inh -17*, KCNQ1 inh inactive, KCNK3 block inactive, KCNK9 block conf 76%*, Kir2-1 spec inactive and HEK293 Tl ctr inactive.
For O=C(NCc1ccco1)c1cccc(NS(=O)(=O)c2cccc(F)c2)c1 the results were hERG protect -6, KCNQ1 pot inactive, KCNK9 inh inactive, KCNQ1 inh inactive and KCNK3 block inactive.
For CC1CN(c2nc3ccccc3cc2-c2ccccc2)CC(C)O1 (stereo unspecified) the results were hERG protect -11, KCNQ1 pot inactive, KCNK9 inh inactive, KCNQ1 inh inactive, KCNK3 block inactive, KCNK9 block conf inactive, Kir2-1 spec inactive and HEK293 Tl ctr inactive.
Screening COc1ccc(CNCC(O)(c2ccccc2)c2ccc(F)cc2)cc1 (stereo unspecified) returned hERG protect -12, KCNQ1 pot inactive, KCNK9 inh inactive, KCNQ1 inh inactive and KCNK3 block inactive.
For CCOC(=O)[C@@H]1[C@H]2COc3ccc(Br)cc3[C@H]2N2C(=O)N(c3cccc(Cl)c3)C(=O)[C@]12C the results were hERG protect -8, KCNQ1 pot inactive, KCNK9 inh -11*, KCNQ1 inh inactive, KCNK3 block inactive, KCNK9 block conf 73%*, Kir2-1 spec inactive and HEK293 Tl ctr 28%*.
For Cc1nc(SCc2ccc(C(=O)O)cc2)c2c(C)c(C)sc2n1 the results were hERG protect -10, KCNQ1 pot inactive, KCNK9 inh inactive, KCNQ1 inh inactive, KCNK3 block inactive, KCNK9 block conf inactive, Kir2-1 spec inactive and HEK293 Tl ctr inactive.
